Five compounds from ChEMBL document CHEMBL3865797, “Design, synthesis and biological evaluation of berberine-benzimidazole hybrids as new type of potentially DNA-targeting antimicrobial agents” (Eur J Med Chem, 2016) can be followed below.

Each structure is given as a SMILES string. Active and inactive are the calls of the source.

By MIC is commonly meant the smallest concentration in the dilution series that meets the test's criterion for growth inhibition. A high value points to a need for much substance. One may read the MIC80 as an inhibitory concentration at the 80% level, which refers to growth in some studies and to a panel of isolates in others. Lower therefore signals greater potency.

Assay [1] has as its system Staphylococcus aureus. As to the kind of experiment: Antibacterial activity against methicillin-resistant Staphylococcus aureus N315 measured after 24 hrs by two-fold serial dilution method. The class given is functional. The following applies: N315, 24 h. In a few lines:
(§1)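 Two-fold serial dilution in 96-well microtest plates following NCCLS guidance (micro broth dilution). Chloromycin and norfloxacin serve as positive controls. MIC is reported in µg/mL.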

For assay [2], the system named is Staphylococcus aureus. The assay is described as follows: Induction of membrane permeabilization in methicillin-resistant Staphylococcus aureus N315 at 12 times MIC by propidium iodide staining-based fluorescence analysis. It counts as functional. In a few lines: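 Cells are exposed to the agent at 12 × MIC, then stained with propidium iodide. The dye enters only cells with compromised membranes and fluoresces on binding DNA, so fluorescence serves as the permeabilization read-out.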

The next assay concerns Micrococcus luteus. As to the kind of experiment: Antibacterial activity against Micrococcus luteus ATCC 4698 measured after 24 hrs by two-fold serial dilution method. It counts as functional. To be noted: NCTC 2665, 24 h. In a few lines:
(§2)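 MIC by two-fold serial broth microdilution in 96-well plates, following NCCLS recommendations. Chloromycin, norfloxacin and fluconazole serve as reference drugs. The MIC is read as the lowest concentration that inhibits growth, in µg/mL.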

The test system of a further assay is Salmonella typhi. The assay is described as follows: Antibacterial activity against Salmonella typhi measured after 24 hrs by two-fold serial dilution method. It counts as functional, Salmonella enterica subsp. enterica serovar Typhi. The following applies: Salmonella enterica. The method in brief:
as §1

The nature of assay [3]: Antifungal activity against Saccharomyces cerevisiae measured after 24 hrs by two-fold serial dilution method. It counts as functional. The method in brief:
as §2

Assay [4] is filed under the species Bos taurus. As to the kind of experiment: Binding affinity to calf thymus DNA assessed as increase in maximum absorption peak at 260 nm by UV-vis spectroscopy. In a few lines:
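Absorption spectra of DNA recorded at pH 7.4 and 298 K with increasing concentrations of added agent. Absorbance at 260 nm of the complex is compared with the summed absorbance of free DNA and free agent.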

A short description of assay [5]: Antifungal activity against Candida utilis measured after 24 hrs by two-fold serial dilution method. It counts as functional. The following applies: Cyberlindnera jadinii. The method in brief:
as §2

Assay [6] has as its system Escherichia coli. As to the kind of experiment: Antibacterial activity against Escherichia coli JM109 measured after 24 hrs by two-fold serial dilution method. The class given is functional. The following applies: JM109, 24 h. In a few lines: as §2
The species entered for assay [7] is Bos taurus. The assay is described as follows: Binding affinity to calf thymus DNA by UV-vis spectroscopy.
Assay [8] relates to Escherichia coli. As to the kind of experiment: Induction of Escherichia coli supercoiled pET-28a DNA cleavage measured at 0.1 mM after 5 hrs by agarose gel electrophoresis method.
A further assay has as its system Aspergillus flavus. The assay is described as follows: Antifungal activity against Aspergillus flavus measured after 24 hrs by two-fold serial dilution method. It counts as functional. The method in brief:
as §2

For assay [9], the species on record is Bos taurus. The assay is described as follows: Binding affinity to calf thymus DNA assessed as DNA intercalation by neutral red dye based UV-vis spectroscopy.
A further assay relates to Candida albicans. As to the kind of experiment: Antifungal activity against Candida albicans ATCC 76615 measured after 24 hrs by two-fold serial dilution method. The class given is functional. To be noted: ATCC 76615, 24 h. The method in brief:
as §2

In a further assay the test system is Bacillus subtilis. As to the kind of experiment: Antibacterial activity against Bacillus subtilis measured after 24 hrs by two-fold serial dilution method. It counts as functional. In a few lines: as §2
A further assay has as its system Proteus vulgaris. The assay is described as follows: Antibacterial activity against Bacillus proteus ATCC 13315 measured after 24 hrs by two-fold serial dilution method. To be noted: ATCC 13315, 24 h. The class given is functional. In a few lines: as §2
The species entered for assay [10] is Bos taurus. As to the kind of experiment: Binding affinity to calf thymus DNA assessed as hypochromic effect by UV-vis spectroscopy.
Assay [11] has as its system Staphylococcus aureus. As to the kind of experiment: Antibacterial activity against Staphylococcus aureus ATCC 25923 measured after 24 hrs by two-fold serial dilution method. It counts as functional. The following applies: ATCC 25923, 24 h. The method in brief: as §2
The test system of assay [12] is Escherichia coli. As to the kind of experiment: Induction of membrane permeabilization in Escherichia coli DH52 at 12 times MIC by propidium iodide staining-based fluorescence analysis. It counts as functional. In a few lines:
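Propidium iodide uptake measured by fluorescence in E. coli DH52 exposed to agent at 12 × MIC. The dye enters bacteria with compromised membranes and fluoresces on binding DNA.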

The next assay concerns Pseudomonas aeruginosa. The assay is described as follows: Antibacterial activity against Pseudomonas aeruginosa measured after 24 hrs by two-fold serial dilution method. It counts as functional. The method in brief:
as §2

As for `CCCCCCCn1c(COc2c(OC)ccc3cc4[n+](cc23)CCc2cc3c(cc2-4)OCO3)nc2ccccc21.[Cl-]`, the MIC with Staphylococcus aureus [1] is 8 µg/mL; in the assay on Micrococcus luteus, 64 µg/mL; in the assay on Salmonella typhi, 2 µg/mL; in the assay on Escherichia coli [6] it was 4 µg/mL; with Bacillus subtilis, 32 µg/mL; in the assay on Proteus vulgaris it was 512 µg/mL. Further, the MIC amounted to 4 µg/mL with Staphylococcus aureus [11] and 16 µg/mL against Pseudomonas aeruginosa. In addition, the outcome with Staphylococcus aureus [2], in the assay filed under Bos taurus [9], in the assay listed under Bos taurus [10] and with Escherichia coli [12] was Active. Further, the MIC80 was 512 µg/mL in assay [3], 8 µg/mL in [5], 32 µg/mL in the assay on Aspergillus flavus and 4 µg/mL with Candida albicans. Besides, the Activity entry in the assay filed under Bos taurus [4] and in the assay on Escherichia coli [8] was “Dose-dependent effect” in each case. The same compound came in with a K in the assay filed under Bos taurus [7] of 4.12 ×10⁴ L/mol.

For the compound `COc1ccc2cc3[n+](cc2c1OCc1nc2ccccc2n1Cc1ccc([N+](=O)[O-])cc1)CCc1cc2c(cc1-3)OCO2.[Cl-]`, the MIC against Staphylococcus aureus [1] came to 512 µg/mL; with Micrococcus luteus it was 32 µg/mL; against Salmonella typhi, 256 µg/mL; against Escherichia coli [6], 32 µg/mL; against Bacillus subtilis, 512 µg/mL; in the assay with Proteus vulgaris, 32 µg/mL. Further, the MIC in the assay on Staphylococcus aureus [11] came out at 64 µg/mL; in the assay on Pseudomonas aeruginosa, 512 µg/mL. In addition, the MIC80 in assay [3] came to 128 µg/mL; in [5], 32 µg/mL; in the assay with Aspergillus flavus, 64 µg/mL; in the assay with Candida albicans, 128 µg/mL.

As to `COc1ccc2cc3[n+](cc2c1OCc1nc2ccccc2[nH]1)CCc1cc2c(cc1-3)OCO2.[Cl-]`, the MIC in the assay on Staphylococcus aureus [1] was found to be 256 µg/mL; against Micrococcus luteus, 32 µg/mL; against Salmonella typhi, 16 µg/mL; with Escherichia coli [6] it was 512 µg/mL; in the assay with Bacillus subtilis it was 512 µg/mL; with Proteus vulgaris, 256 µg/mL. Besides, the minimal inhibitory concentration (MIC) was found to be 512 µg/mL in the assay with Staphylococcus aureus [11] and 256 µg/mL in the assay on Pseudomonas aeruginosa. Besides, the MIC80 in assay [3] is 512 µg/mL; in assay [5], 64 µg/mL; in the assay with Aspergillus flavus it was 32 µg/mL; in the assay with Candida albicans, 256 µg/mL.

In the case of `CCCn1c(COc2c(OC)ccc3cc4[n+](cc23)CCc2cc3c(cc2-4)OCO3)nc2ccccc21.[Cl-]`, the minimal inhibitory concentration (MIC) against Staphylococcus aureus [1] came out at 4 µg/mL; against Micrococcus luteus it was 32 µg/mL; against Salmonella typhi it was 4 µg/mL; against Escherichia coli [6] it was 256 µg/mL; with Bacillus subtilis, 64 µg/mL; against Proteus vulgaris, 256 µg/mL. Moreover, the MIC against Staphylococcus aureus [11] was found to be 128 µg/mL; in the assay on Pseudomonas aeruginosa it was 64 µg/mL. Further, the MIC80 in assay [3] worked out at 512 µg/mL; in assay [5], 16 µg/mL; against Aspergillus flavus it was 16 µg/mL; against Candida albicans it was 64 µg/mL.

For `COc1ccc2cc3[n+](cc2c1OCc1nc2ccc(Cl)cc2[nH]1)CCc1cc2c(cc1-3)OCO2.[Cl-]`, the MIC is 256 µg/mL against Staphylococcus aureus [1]; 128 µg/mL in the assay on Micrococcus luteus; 64 µg/mL in the assay on Salmonella typhi; 512 µg/mL in the assay on Escherichia coli [6]; 512 µg/mL against Bacillus subtilis; 32 µg/mL in the assay with Proteus vulgaris. For the same compound, the MIC was 64 µg/mL in the assay with Staphylococcus aureus [11] and 512 µg/mL in the assay with Pseudomonas aeruginosa. Further, the MIC80 in [3] came to 512 µg/mL; in assay [5], 256 µg/mL; against Aspergillus flavus, 32 µg/mL; against Candida albicans, 512 µg/mL.
